Data set [1] can be described thus: Antidiabetic nephropathic activity in rat HBZY-1 cells assessed as inhibition of high concentration glucose-induced collagen-4 production at 10 uM treated 1 hr before glucose challenge measured after 24 hrs by ELISA. Format: functional, cell-based. In short, it runs like this: (§1)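 HBZY-1 rat mesangial cells (passages 3–10) were grown in DMEM with 5.6 mM glucose, 20% FCS and 10 mM HEPES. At 80% confluence they were arrested in 0.5% FCS for 24 h, then pretreated with compound for 1 h and stimulated with high glucose (25 mM) for 24 h. Supernatant IL-6, fibronectin or collagen IV was measured by sandwich ELISA, normalized to total cell protein (BCA), and compared by ANOVA.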
In general terms: An ELISA detects its analyte on a solid surface through an enzyme-linked reagent.

The nature of data set [2]: Antidiabetic nephropathic activity in rat HBZY-1 cells assessed as inhibition of high concentration glucose-induced IL-6 production at 10 uM treated 1 hr before glucose challenge measured after 24 hrs by ELISA. Format: functional, cell-based. In short, it runs like this:
as §1

The nature of data set [3]: Cytotoxicity against rat HBZY-1 cells assessed as cell viability at 10 uM after 48 hrs by MTT assay. Format: cell-based. The settings on record: hbzy-1, 48 h. In short, it runs like this:
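Cells were seeded at 10⁴ per well and held in serum-free medium for 24 h. They were exposed to compound at 10 μM, or left without it, for 48 h. MTT (5 mg/mL stock) was added for 4 h at 37 °C, the formazan was dissolved in DMSO, and A570 was read. Values were normalized to control-medium cells.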
In general terms: Formazan colour is commonly taken as a measure of viable cells.

The nature of data set [4]: Antidiabetic nephropathic activity in rat HBZY-1 cells assessed as inhibition of high concentration glucose-induced fibronectin production at 10 uM treated 1 hr before glucose challenge measured after 24 hrs by ELISA. Format: functional, cell-based. In short, it runs like this: as §1
Data set [5] in a line: Antidiabetic nephropathic activity in rat HBZY-1 cells assessed as inhibition of high concentration glucose-induced IL-6 production at 88 uM treated 1 hr before glucose challenge measured after 24 hrs by ELISA. Format: functional, cell-based.
The nature of data set [6]: Antidiabetic nephropathic activity in rat HBZY-1 cells assessed as inhibition of high concentration glucose-induced IL-6 production at 35 uM treated 1 hr before glucose challenge measured after 24 hrs by ELISA. Format: functional, cell-based. In a few lines: as §1

Active and inactive are the calls of the source. The calls are words filed in the database; no cut-off is given here.

16 compounds from ChEMBL document CHEMBL2396596, “Anthraquinone derivatives from Rumex plants and endophytic Aspergillus fumigatus and their effects on diabetic nephropathy” (Bioorg Med Chem Lett, 2013) can be followed below.

Regarding `COc1cc(O)c2c(c1)[C@@](O)([C@@H]1O[C@H](CO)[C@@H](O)[C@H](O)[C@H]1O)c1cc(C)cc(O)c1C2=O`, the inhibition result in data set [1], in data set [2] and in data set [4] was “Active” throughout. For the same compound, the Activity result in data set [3] is listed as “Non-toxic”.

For `Cc1cc(O[C@@H]2O[C@H](CO)[C@@H](O)[C@H](O)[C@H]2O)c(C(=O)c2c(O)cccc2O)c(C(=O)O)c1`, the inhibition result in data set [1], in data set [2] and in data set [4] was “Active” each time. Further, the Activity result in data set [3] is reported as “Non-toxic”.

For `Cc1cc(O)c2c(c1)[C@@](O)([C@@H]1O[C@H](CO)[C@@H](O)[C@H](O)[C@H]1O)c1cc(O)cc(O)c1C2=O`, the inhibition result in data set [1] and in data set [4] was “Active” each time. In addition, the Activity result in data set [3] was “Non-toxic”.

As to `COC(=O)c1cc(O)cc(OC)c1C(=O)c1c(O)cc(C)cc1OC`, the inhibition result in data set [1], in data set [2] and in data set [4] was “Active” throughout. Besides, the Activity entry in data set [3] was “Non-toxic”.

Take `CC(=O)OC[C@H]1O[C@@H](Oc2cc(O)cc3c2C(=O)c2c(O)cc(C)cc2C3=O)[C@H](O)[C@@H](O)[C@@H]1O`: the inhibition result in data set [2] was “Active”.

For `COc1cc(C)cc2c1C(=O)c1c(O)cc(O)cc1C2=O`, the inhibition result in data set [2] is “Active”.

`COc1cc(O)c2c(c1)[C@](O)([C@@H]1O[C@H](CO)[C@@H](O)[C@H](O)[C@H]1O)c1cc(C)cc(O)c1C2=O`: the inhibition result in data set [2] is “Active”.

Regarding `Cc1cc(O)c2c(c1)C(=O)c1cc(O)cc(O[C@@H]3O[C@H](CO)[C@@H](O)[C@H](O)[C@H]3O)c1C2=O`, the inhibition result in data set [2] was “Active”.

As for `O=C(O)c1cc(O)c2c(c1)C(=O)c1cccc(O)c1C2=O`, in data set [5], the inhibition result was “Active”. The inhibition entry in data set [6] is “inactive”.

In the case of `O=C1c2cccc(O)c2C(=O)c2c(O)cc(CO)cc21`, the inhibition entry in data set [2] is “Active”.

For `COC(=O)c1c(OC)c(O)cc(OC)c1C(=O)c1c(O)cc(C)cc1OC` [ASPERFUMIN], the inhibition entry in data set [1], in data set [2] and in data set [4] was “Active” in each case. Also, the Activity result in data set [3] was “Non-toxic”.

Turning to `Cc1cc(O)c2c(c1)C(=O)c1cccc(O)c1C2=O` [CHRYSOPHANOL], the inhibition result in data set [1], in data set [2] and in data set [4] was “Active” throughout. The Activity entry in data set [3] was “Non-toxic”.

Turning to `Cc1cc(O)c2c(c1)C(=O)c1cc(O)cc(O)c1C2=O` [EMODIN], the inhibition entry in data set [1], in data set [2] and in data set [4] was “Active” each time. The Activity result in data set [3] is “Non-toxic”.

For the compound `COc1cc(O)c2c(c1)C(=O)c1cc(C)cc(O)c1C2=O` [PHYSCION], the inhibition result in data set [1], in data set [2] and in data set [4] was “Active” in each case. Also, the Activity entry in data set [3] is “Non-toxic”.

As for `COc1cc(O)cc2c1C(=O)c1c(O)cc(C)cc1C2=O` [QUESTIN], the inhibition result in data set [1], in data set [2] and in data set [4] was “Active” in each case. Moreover, the Activity result in data set [3] was “Non-toxic”.

Take `COC(=O)C1=CC(=O)C=C(OC)C12Oc1cc(C)cc(OC)c1C2=O` (stereo unspecified) [TRYPACIDIN]: the inhibition result in data set [1], in data set [2] and in data set [4] was “Active” in each case. In addition, the Activity result in data set [3] is recorded as “Non-toxic”.
